Results on 13 compounds are retold here after ChEMBL document CHEMBL4431394, “Modifications of a Nanomolar Cyclic Peptide Antagonist for the EphA4 Receptor To Achieve High Plasma Stability” (ACS Med Chem Lett, 2016).

Peptide text beside a SMILES is read from it.

Tested on in the first data set: not listed separately
Put plainly: Stability in Sprague-Dawley rat CSF assessed as remaining peptide antagonistic activity for inhibition of binding of alkaline phosphatase-fused ephrin-A5 to immobilized EphA4 Fc incubated for 3 days by ELISA. It counts as tissue-based, Cerebrospinal fluid. Conditions: in vitro, 72 h. Put shortly:
(§1)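 Peptide was incubated in mouse plasma or rat CSF for various periods. The residual ability to inhibit ephrin-A5–EphA4 interaction was then measured by ELISA, and the half-life of active peptide was derived from the loss of activity over time.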
As for `CC(C)[C@@H]1NC(=O)[C@@H](NC(=O)[C@H](Cc2ccc(O)cc2)NC(=O)[C@@H]2CCCN2C(=O)[C@@H](C)N)CSSC[C@@H](C(N)=O)NC(=O)[C@H](CO)NC(=O)[C@H](Cc2c[nH]c3ccccc23)NC(=O)[C@H](CO)NC(=O)CCNC(=O)[C@H](CCCNC(=N)N)NC(=O)[C@H](Cc2ccc(O)cc2)NC1=O`, the Stability entry is on record as “Stable”.

The next data set relates to HT-22. The experiment in a line: Cytotoxicity against mouse HT22 cells at 15 to 30 uM after 24 hrs by MTT assay. It counts as cell-based. The note with it: ht-22, 24 h. Put shortly:
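HT22 neuronal cells were grown 24 h with 15 or 30 μM peptide, alongside controls receiving the matching DMSO concentration. Cell number was quantified by MTT, with averages ± SE from 5 measurements.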
(Tetrazolium assays rely on reduction of a dye to a coloured formazan, in cell work by metabolically active cells.)
As to `CC(C)[C@@H]1NC(=O)[C@@H](NC(=O)[C@H](Cc2ccc(O)cc2)NC(=O)[C@@H]2CCCN2C(=O)CCN)CSSC[C@@H](C(N)=O)NC(=O)[C@H](CCC(=O)O)NC(=O)[C@H](Cc2c[nH]c3ccccc23)NC(=O)[C@H](CCC(=O)O)NC(=O)CCNC(=O)[C@H](CCCNC(=N)N)NC(=O)[C@H](Cc2ccc(O)cc2)NC1=O`, the Activity entry is recorded as “Non-Toxic”.

In the next data set the target is Ephrin type-A receptor 4 (Homo sapiens, UniProt P54764). Put plainly: Antagonist activity against human EphA4 receptor assessed as inhibition of binding of alkaline phosphatase-fused ephrin-A5 to immobilized EphA4 Fc by ELISA.
Sequence of Ephrin type-A receptor 4 (P54764 whole entry, the tested form may be a part): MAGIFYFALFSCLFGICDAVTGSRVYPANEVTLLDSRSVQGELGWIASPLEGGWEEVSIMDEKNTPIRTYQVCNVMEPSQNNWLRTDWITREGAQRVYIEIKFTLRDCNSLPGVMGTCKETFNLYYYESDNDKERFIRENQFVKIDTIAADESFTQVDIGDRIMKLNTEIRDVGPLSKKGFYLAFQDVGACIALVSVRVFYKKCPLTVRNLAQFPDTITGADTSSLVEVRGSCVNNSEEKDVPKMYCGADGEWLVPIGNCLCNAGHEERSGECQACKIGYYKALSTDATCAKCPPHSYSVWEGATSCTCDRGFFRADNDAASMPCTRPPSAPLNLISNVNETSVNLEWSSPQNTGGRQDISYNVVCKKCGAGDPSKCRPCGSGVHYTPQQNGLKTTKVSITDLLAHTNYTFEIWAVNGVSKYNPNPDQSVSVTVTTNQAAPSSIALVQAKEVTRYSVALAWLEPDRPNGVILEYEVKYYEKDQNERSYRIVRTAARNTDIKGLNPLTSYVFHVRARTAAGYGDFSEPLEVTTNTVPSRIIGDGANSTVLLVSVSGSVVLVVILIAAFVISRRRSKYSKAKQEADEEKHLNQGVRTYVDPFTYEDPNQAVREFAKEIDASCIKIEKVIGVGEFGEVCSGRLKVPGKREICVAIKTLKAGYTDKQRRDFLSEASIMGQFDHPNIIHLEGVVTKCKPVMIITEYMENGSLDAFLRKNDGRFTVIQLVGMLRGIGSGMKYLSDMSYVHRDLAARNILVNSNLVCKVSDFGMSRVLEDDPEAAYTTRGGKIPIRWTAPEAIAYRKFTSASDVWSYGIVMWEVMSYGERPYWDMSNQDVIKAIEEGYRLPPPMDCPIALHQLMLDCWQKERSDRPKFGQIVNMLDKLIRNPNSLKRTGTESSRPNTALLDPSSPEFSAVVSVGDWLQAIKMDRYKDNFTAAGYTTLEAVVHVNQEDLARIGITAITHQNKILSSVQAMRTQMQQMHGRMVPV
Details: not given
Turning to `CC(C)[C@@H]1NC(=O)[C@@H](NC(=O)[C@H](Cc2ccc(O)cc2)NC(=O)[C@@H]2CCCN2C(=O)CCN)CSSC[C@@H](C(N)=O)NC(=O)[C@H](Cc2c[nH]c3ccccc23)NC(=O)[C@H](CCC(=O)O)NC(=O)[C@H](CCC(=O)O)NC(=O)CCNC(=O)[C@H](CCCNC(=N)N)NC(=O)[C@H](Cc2ccc(O)cc2)NC1=O` (HELM PEPTIDE1{[bAla].P.Y.C.V.Y.R.[bAla].E.E.W.C.[am]}$PEPTIDE1,PEPTIDE1,4:R3-12:R3$$$V2.0), the IC50 is greater than 10 µM.

Tested on in the next data set: not listed separately
Put plainly: Half life in mouse plasma assessed as remaining peptide antagonistic activity for inhibition of binding of alkaline phosphatase-fused ephrin-A5 to immobilized EphA4 Fc incubated for 3 days by ELISA. It counts as cell-free.
Details: not given
Put shortly: as §1
In general terms: An ELISA detects its analyte on a solid surface through an enzyme-linked reagent.
For the compound `CC(C)[C@@H]1NC(=O)[C@@H](NC(=O)[C@H](Cc2ccc(O)cc2)NC(=O)CCCCN)CSSC[C@@H](C(N)=O)NC(=O)[C@H](CO)NC(=O)[C@H](Cc2c[nH]c3ccccc23)NC(=O)[C@H](CO)NC(=O)CCNC(=O)[C@H](CCCNC(=N)N)NC(=O)[C@H](Cc2ccc(O)cc2)NC1=O`, the half-life is greater than 72 h.

As to `CC(C)[C@@H]1NC(=O)[C@@H](NC(=O)[C@H](Cc2ccc(O)cc2)NC(=O)CCCCCN)CSSC[C@@H](C(N)=O)NC(=O)[C@H](CO)NC(=O)[C@H](Cc2c[nH]c3ccccc23)NC(=O)[C@H](CO)NC(=O)CCNC(=O)[C@H](CCCNC(=N)N)NC(=O)[C@H](Cc2ccc(O)cc2)NC1=O`, the half-life is greater than 72 h.

On to `CC(C)[C@@H]1NC(=O)[C@@H](NC(=O)[C@H](Cc2ccc(O)cc2)NC(=O)[C@@H]2CCCN2C(=O)[C@H](C)N)CSSC[C@@H](C(N)=O)NC(=O)[C@H](CO)NC(=O)[C@H](Cc2c[nH]c3ccccc23)NC(=O)[C@H](CO)NC(=O)CCNC(=O)[C@H](CCCNC(=N)N)NC(=O)[C@H](Cc2ccc(O)cc2)NC1=O`, for which the half-life was less than 3 h.

Turning to `CC(C)[C@@H]1NC(=O)[C@@H](NC(=O)[C@H](Cc2ccc(O)cc2)NC(=O)CCN)CSSC[C@@H](C(N)=O)NC(=O)[C@H](CO)NC(=O)[C@H](Cc2c[nH]c3ccccc23)NC(=O)[C@H](CO)NC(=O)CCNC(=O)[C@H](CCCNC(=N)N)NC(=O)[C@H](Cc2ccc(O)cc2)NC1=O`, the half-life was 30 h.

With `CC(=O)N1CCC[C@H]1C(=O)N[C@@H](Cc1ccc(O)cc1)C(=O)N[C@H]1CSSC[C@@H](C(N)=O)NC(=O)[C@H](CO)NC(=O)[C@H](Cc2c[nH]c3ccccc23)NC(=O)[C@H](CO)NC(=O)CCNC(=O)[C@H](CCCNC(=N)N)NC(=O)[C@H](Cc2ccc(O)cc2)NC(=O)[C@H](C(C)C)NC1=O`, the half-life is greater than 72 h.

Regarding `CC(C)[C@@H]1NC(=O)[C@@H](NC(=O)[C@H](Cc2ccc(O)cc2)NC(=O)[C@@H]2CCCN2)CSSC[C@@H](C(N)=O)NC(=O)[C@H](CO)NC(=O)[C@H](Cc2c[nH]c3ccccc23)NC(=O)[C@H](CO)NC(=O)CCNC(=O)[C@H](CCCNC(=N)N)NC(=O)[C@H](Cc2ccc(O)cc2)NC1=O`, the half-life is 15 h.

As for `CC(C)[C@@H]1NC(=O)[C@@H](NC(=O)[C@H](Cc2ccc(O)cc2)NC(=O)[C@@H]2CCCN2C(=O)[C@@H](C)N)CSSC[C@@H](C(N)=O)NC(=O)[C@H](CO)NC(=O)[C@H](Cc2c[nH]c3ccccc23)NC(=O)[C@H](CO)NC(=O)CCNC(=O)[C@H](CCCNC(=N)N)NC(=O)[C@H](Cc2ccc(O)cc2)NC1=O`, the half-life was greater than 72 h.

`CC(C)[C@@H]1NC(=O)[C@@H](NC(=O)[C@H](Cc2ccc(O)cc2)NC(=O)CCCN)CSSC[C@@H](C(N)=O)NC(=O)[C@H](CO)NC(=O)[C@H](Cc2c[nH]c3ccccc23)NC(=O)[C@H](CO)NC(=O)CCNC(=O)[C@H](CCCNC(=N)N)NC(=O)[C@H](Cc2ccc(O)cc2)NC1=O`: the half-life is greater than 72 h.

Turning to `CC(C)[C@@H]1NC(=O)[C@@H](NC(=O)[C@H](Cc2ccc(O)cc2)NC(=O)CN)CSSC[C@@H](C(N)=O)NC(=O)[C@H](CO)NC(=O)[C@H](Cc2c[nH]c3ccccc23)NC(=O)[C@H](CO)NC(=O)CCNC(=O)[C@H](CCCNC(=N)N)NC(=O)[C@H](Cc2ccc(O)cc2)NC1=O`, the half-life is 6 h.

For the compound `CC(C)[C@@H]1NC(=O)[C@@H](NC(=O)[C@H](Cc2ccc(O)cc2)NC(=O)[C@@H]2CCCN2C(=O)CCN)CSSC[C@@H](C(N)=O)NC(=O)[C@H](CCC(=O)O)NC(=O)[C@H](Cc2c[nH]c3ccccc23)NC(=O)[C@H](CCC(=O)O)NC(=O)CCNC(=O)[C@H](CCCNC(=N)N)NC(=O)[C@H](Cc2ccc(O)cc2)NC1=O`, the half-life is greater than 72 h.

Consider `CNCC(=O)N[C@@H](Cc1ccc(O)cc1)C(=O)N[C@H]1CSSC[C@@H](C(N)=O)NC(=O)[C@H](CO)NC(=O)[C@H](Cc2c[nH]c3ccccc23)NC(=O)[C@H](CO)NC(=O)CCNC(=O)[C@H](CCCNC(=N)N)NC(=O)[C@H](Cc2ccc(O)cc2)NC(=O)[C@H](C(C)C)NC1=O`, for which the half-life was greater than 72 h.

In the case of `CC(=O)N[C@@H](C)C(=O)N1CCC[C@H]1C(=O)N[C@@H](Cc1ccc(O)cc1)C(=O)N[C@H]1CSSC[C@@H](C(N)=O)NC(=O)[C@H](CO)NC(=O)[C@H](Cc2c[nH]c3ccccc23)NC(=O)[C@H](CO)NC(=O)CCNC(=O)[C@H](CCCNC(=N)N)NC(=O)[C@H](Cc2ccc(O)cc2)NC(=O)[C@H](C(C)C)NC1=O`, the half-life is 72 h.

In general, IC50 refers to the point on the concentration scale where inhibition reaches its midpoint. In general, half-life refers to the time needed for the level to fall by half in the phase considered.
